This note sets out measurements from ChEMBL document CHEMBL5365541, “Designing peptide amphiphiles as novel antibacterials and antibiotic adjuvants against gram-negative bacteria” (Bioorg Med Chem, 2023).

The subject of data set [1] is Staphylococcus aureus. Put plainly: Antibacterial activity against Methicillin-resistant Staphylococcus aureus JE2 infected in Galleria mellonella assessed as survival at 50 mg/kg measured after 4 days relative to control. Type of data set: functional. To be noted: JE2, 96 h, time 4 day. The procedure, abridged:
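G. mellonella larvae injected with 10 µL MRSA JE2 at a pre-set infective dose (60-80% lethality within 48 h, not 100% within 24 h) into last left proleg; after 2 h, 10 µL peptide or antibiotic injected into last right proleg; larvae held at 37 °C, mortality recorded daily for 4 days; untreated infected and PBS-only larvae as controls.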

The test system of data set [2] is Escherichia coli. The data set is described as follows: Antibacterial activity against Escherichia coli K12 incubated for 20 to 24 hrs by broth microdilution method. Type of data set: functional. To be noted: time 20-24 hrs. A digest of the protocol: (§1)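 Broth microdilution: colonies suspended directly to 1.5×10^8 CFU/mL (0.5 McFarland), then diluted in Mueller–Hinton broth to ~10^5 CFU/mL final. PA stock 1 mg/mL in water, pH 7, serially diluted in MHB. Plates incubated 20–24 h at 37 °C. MIC = lowest concentration inhibiting growth, read as OD600 with optional 1% TTC staining. Triplicate.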
(In general: In broth dilution the organism is exposed to a series of concentrations in liquid medium.)

For data set [3], the system named is Escherichia coli. Put plainly: Ratio of MIC for Escherichia coli K12 at pH 5.5 to MIC for Escherichia coli K12 at pH 7.0.
A short description of data set [4]: Self assembly property of the compound assessed as zeta potential at 250 ug/mL at pH 7 measured after 2 hrs. Type of data set: physicochemical. To be noted: pH 7, 2 h, dose 250 µg/ml. A digest of the protocol: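 Peptide self-assembled at 1 mg/mL, pH 7, annealed 2 h at 80 °C, and aged overnight. Diluted to 250 µg/mL in water; zeta potential measured at 25 °C.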

Data set [5] is described as follows: Self assembly property of the compound assessed as formation of micelles at 1 mg/ml incubated overnight by transmission electron microscopy. Type of data set: physicochemical. The procedure, abridged: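 Samples were dissolved at 2 mM in water, pH 7, and left at room temperature overnight. Applied to copper grids for 5 min, blotted, and negatively stained with NanoVan for 30 s. Imaged by TEM at 120 kV.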

The subject of data set [6] is Staphylococcus aureus. The data set is described as follows: Antibacterial activity against methicillin-resistant Staphylococcus aureus 13C incubated for 20 to 24 hrs by broth microdilution method. Type of data set: functional. The following applies: time 20-24 hrs. A digest of the protocol:
(§2)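 Broth microdilution in MHB: direct colony suspension at 0.5 McFarland diluted to ~10^5 CFU/mL final; peptide stock 1 mg/mL in water at pH 7, serially diluted. Incubated 20-24 h at 37 °C; MIC taken as the lowest concentration inhibiting growth (OD 600 nm, 1% TTC stain); triplicate; vancomycin and gentamicin as positive controls.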

In data set [7] the test system is HT-29. The data set is described as follows: (§3) Cytotoxicity against human HT-29 cells assessed as inhibition of cell growth incubated for 24 hrs at pH 6.5 by MTT assay. Type of data set: toxicity, cell-based. The following applies: ht-29, pH 6.5, 24 h, time 24 hrs. The procedure, abridged: (§4)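 HT-29 cells in McCoy's 5a with 10% FBS were seeded at 15,000 cells/well and grown 24 h at 37 °C, 10% CO2. Medium then changed to pH 7.4 or pH 6.5 (20 mM MOPS, acidified with HCl). Peptide added in 2-fold dilutions, 7.8–500 µg/mL, for 24 h. Wells washed and given fresh pH 7.4 medium. MTT (12 mM, 10 µL) added for 4 h, then SDS-HCl for 4 h; A570 read.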
On the technique in general: Tetrazolium dyes change colour on reduction, which living cells bring about.

The nature of data set [8]: Retention time of the compound by RP-HPLC analysis. Type of data set: physicochemical. A digest of the protocol: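 Reverse-phase HPLC, linear gradient 0–100% acetonitrile in water with 0.1% TFA over 20 min; retention time recorded.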
The subject of data set [9] is Staphylococcus aureus. Put plainly: Antibacterial activity against methicillin-resistant Staphylococcus aureus JE2 incubated for 20 to 24 hrs by broth microdilution method. Type of data set: functional. The following applies: time 20-24 hrs. The procedure, abridged:
as §2

Another data set concerns Acinetobacter baumannii. The data set is described as follows: Antibacterial activity against Acinetobacter baumannii incubated for 20 to 24 hrs by broth microdilution method. The following applies: time 20-24 hrs. Type of data set: functional. A digest of the protocol: as §1
Data set [10] relates to Staphylococcus aureus. Put plainly: Ratio of MIC for methicillin-resistant Staphylococcus aureus JE2 at pH 5.5 to MIC for methicillin-resistant Staphylococcus aureus JE2 at pH 7.0.
Data set [11] relates to HT-29. Put plainly: (§5) Cytotoxicity against human HT-29 cells assessed as inhibition of cell growth incubated for 24 hrs at pH 7.4 by MTT assay. Type of data set: toxicity, cell-based. The following applies: ht-29, pH 7.4, 24 h, time 24 hrs. A digest of the protocol:
as §4

Data set [12] concerns HT-29. Put plainly: Cytotoxicity against human HT-29 cells assessed as reduction in cell viability at 500 ug/ml incubated for 24 hrs at pH 6.5 by MTT assay. Type of data set: toxicity, cell-based. The following applies: ht-29, pH 6.5, 24 h, dose 500 µg/ml. A digest of the protocol: as §4
Data set [13] in a line: as §3. Type of data set: toxicity, cell-based. To be noted: HT-29 cells, pH 6.5. The procedure, abridged: as §4
For data set [14], the system named is HT-29. The data set is described as follows: Cytotoxicity against human HT-29 cells assessed as loss of cell viability at 125 ug/ml incubated for 24 hrs at pH 7.4 by MTT assay. Type of data set: toxicity, cell-based. The following applies: ht-29, pH 7.4, 24 h, at 125 µg/mL. The procedure, abridged:
as §4

Data set [15] in a line: Cytotoxicity against human HT-29 cells assessed as viable cells at 250 ug/ml incubated for 24 hrs at pH 7.4 by MTT assay. Type of data set: toxicity, cell-based. To be noted: at 250 µg/mL, read-out: Activity. The procedure, abridged: as §4
Data set [16] can be described thus: as §5. Type of data set: toxicity, cell-based. The following applies: HT-29 cells, pH 7.4. A digest of the protocol: as §4
Data set [17] concerns Staphylococcus aureus. The data set is described as follows: Antibacterial activity against methicillin resistant Staphylococcus aureus JE2 measured over 21 days by broth microdilution method. Type of data set: functional, organism-based. The following applies: time 21.0 day.

In brackets after ≈: the same amount, converted by molar mass. Activity calls are given as the source filed them. Starred links: 1 amine or outer side, 2 acyl side, 3 side chain; linkers in the order of their positions; H or OH if unused. Non-standard residues stand in square brackets, D forms with d. Residues, ends and D or L forms follow the SMILES beside them. ξ: configuration not given here. X3 = CCCCCCCCCCCCCCCCCCN([C@@H](Cc1c[nH]cn1)C(=O)[*:2])[*:1]; X5 = CCCCCCCCCCCCCCCCCCN([C@@H](CCCNC(=N)N)C(=O)[*:2])[*:1]; ξDap = NCC(N)C(=O)O

For the compound `CN[C@H](CC(C)C)C(=O)N[C@H]1C(=O)N[C@@H](CC(N)=O)C(=O)N[C@H]2C(=O)N[C@H]3C(=O)N[C@H](C(=O)N[C@H](C(=O)O)c4cc(O)cc(O)c4-c4cc3ccc4O)[C@H](O)c3ccc(c(Cl)c3)Oc3cc2cc(c3O[C@@H]2O[C@H](CO)[C@@H](O)[C@H](O)[C@H]2O[C@H]2C[C@](C)(N)[C@H](O)[C@H](C)O2)Oc2ccc(cc2Cl)[C@H]1O` [VANCOMYCIN], the survival at 50 mg/kg with Staphylococcus aureus [1] was 30%. Moreover, in the data set with Escherichia coli [2], inhibition of growth (MIC) required 128 µg/mL (≈ 88.3 µM).

`CCCCCCCCCCCCCCCCCCN[C@@H](C)C(=O)N[C@@H](C)C(=O)NC(CN)C(=O)NC(CN)C(=O)NC(CN)C(=O)O` (stereo partly drawn): the Ratio in the data set on Escherichia coli [3] and in the data set with Staphylococcus aureus [10] was greater than 1 each time. The Activity is recorded as 10.3 mV in data set [4], “Active” in data set [5], “Non-Toxic” in the data set on HT-29 [7] and “Non-Toxic” in the data set on HT-29 [11]. Further, the minimal inhibitory concentration (MIC) (as a rule, the smallest concentration in the dilution series that meets the test's criterion for growth inhibition) with Staphylococcus aureus [6] came out at 64 µg/mL (≈ 95.4 µM); in the data set on Staphylococcus aureus [9], 32 µg/mL (≈ 47.7 µM); against Escherichia coli [2], 32 µg/mL (≈ 47.7 µM); against Acinetobacter baumannii, 64 µg/mL (≈ 95.4 µM). The Retention_time in [8] is 15.9 min.

As for `CCCCCCCCCCCCCCCCCCN[C@@H](Cc1c[nH]cn1)C(=O)N[C@@H](Cc1c[nH]cn1)C(=O)NC(CN)C(=O)NC(CN)C(=O)NC(CN)C(=O)O` (stereo partly drawn) (H-[X3]H[ξDap][ξDap][ξDap]-OH), the Ratio in the data set with Escherichia coli [3] and in the data set with Staphylococcus aureus [10] was greater than 1 in each case. For the same compound, the Activity in [4] is 30.4 mV; with HT-29 [12], “Non-Toxic”; in data set [5], “Active”; in the data set with HT-29 [14], 100%. Besides, the MIC with Staphylococcus aureus [6] came out at 32 µg/mL (≈ 39.8 µM); against Staphylococcus aureus [9], 64 µg/mL (≈ 79.7 µM); against Escherichia coli [2] it was 64 µg/mL (≈ 79.7 µM); with Acinetobacter baumannii it was 64 µg/mL (≈ 79.7 µM). Also, the IC50 (usually the concentration that inhibits the measured activity by half) at 24 h in data set [13] turned out to be 72.3 µg/mL (≈ 90 µM); in [16], 126 µg/mL (≈ 157 µM). For the same compound, the Retention_time in data set [8] was 14.4 min. In addition, the viability at 24 h, 250 ug/ml in [15] amounted to 0%.

`CCCCCCCCCCCCCCCCCCN[C@@H](CCCNC(=N)N)C(=O)N[C@@H](CCCNC(=N)N)C(=O)NC(CN)C(=O)NC(CN)C(=O)NC(CN)C(=O)O` (stereo partly drawn) (H-[X5]R[ξDap][ξDap][ξDap]-OH): the Ratio with Escherichia coli [3] and with Staphylococcus aureus [10] was greater than 1 each time. Besides, the Activity is recorded as 30.1 mV in data set [4] and “Active” in data set [5]. For the same compound, the MIC in the data set with Staphylococcus aureus [6] is 16 µg/mL (≈ 19 µM); in the data set with Staphylococcus aureus [9], 32 µg/mL (≈ 38 µM); against Escherichia coli [2], 32 µg/mL (≈ 38 µM); against Acinetobacter baumannii, 32 µg/mL (≈ 38 µM). Further, the results for the IC50 at 24 h in data set [13] and in data set [16] were 81.7 µg/mL (≈ 97.1 µM) and 117 µg/mL (≈ 139 µM), respectively. In data set [8], this compound yielded a Retention_time of 14.6 min.

`CNC(C)[C@@H]1CC[C@@H](N)[C@@H](O[C@H]2[C@H](O)[C@@H](O[C@H]3OC[C@](C)(O)[C@H](NC)[C@H]3O)[C@H](N)C[C@@H]2N)O1` (stereo partly drawn): the MIC with Escherichia coli [2] and against Acinetobacter baumannii was 1 µg/mL (≈ 2.09 µM) throughout. In the data set on Staphylococcus aureus [17], the outcome was Active.

In the case of `CO[C@H]1/C=C/O[C@@]2(C)Oc3c(C)c(O)c4c(O)c(c(/C=N/N5CCN(C)CC5)c(O)c4c3C2=O)NC(=O)/C(C)=C\C=C\[C@H](C)[C@H](O)[C@@H](C)[C@@H](O)[C@@H](C)[C@H](OC(C)=O)[C@@H]1C` [RIFAMPIN], the MIC in the data set with Escherichia coli [2] and against Acinetobacter baumannii was 8 µg/mL (≈ 9.72 µM) in each case.
